From ChEMBL document CHEMBL1255494, “In vivo comparison of the pharmacodynamic targets for echinocandin drugs against Candida species” (Antimicrob Agents Chemother, 2010)
In brackets after ≈: the same amount, converted by molar mass. *1 amine or outer side, *2 acyl side, *3 side chain or, on linkers, in order; H or OH if unused. Where a SMILES comes first, the peptide text is derived from it. Bridges are numbered along the chain shown (N, C = ends). [ ]: non-standard residue; d: D form. The star is where a group is joined. hTyr(3S-OH,4S-OH,3'-OSO3H) = N[C@H](C(=O)O)[C@H](O)[C@@H](O)c1ccc(O)c(OS(=O)(=O)O)c1; pTerphenylCO(4''-OnC5H11) = CCCCCOc1ccc(-c2ccc(-c3ccc(C(=O)*)cc3)cc2)cc1; Orn(4R-OH,5R-OH) = O=C([C@H](C[C@@H](O)[C@@H](O)N[*:3])N[*:1])[*:2]; hTyr(3S-OH,4S-OH) = N[C@H](C(=O)O)[C@H](O)[C@@H](O)c1ccc(O)cc1; Pro(3S-OH,4S-Me) = C[C@H]1CN[C@H](C(=O)O)[C@H]1O; X1 = CCCCCOc1ccc(-c2cc(-c3ccc(C(=O)*)cc3)no2)cc1; Gln(3R-OH) = NC(=O)C[C@@H](O)[C@H](N)C(=O)O; Hyp = O=C(O)[C@@H]1C[C@@H](O)CN1

How the values were obtained:
Mus musculus [1] = test: Cmax in Candida albicans infected neutropenic ICR Swiss mouse at 5 mg/kg, ip; assay type: ADME, organism-based; parameters: dose 5 mg/kg, route intraperitoneal; conditions: in vivo
In short: (§1)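 Neutropenic female ICR Swiss mice (cyclophosphamide sc at 150 mg/kg on day −4, 100 mg/kg on day −1 and day +2) infected iv via tail vein with Candida; single ip doses of 5, 20 or 80 mg/kg. Serum drawn from 3 mice per time point at eight time points and assayed by microbiologic assay (C. albicans K1) or […]. Noncompartmental analysis; AUC by trapezoidal rule.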

Candida parapsilosis [2] = test: Antifungal activity against Candida parapsilosis 20511.092 after 24 hrs; assay type: functional; conditions: Lodderomyces parapsilosis, 20511.092, 24 h
In short: (§2)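 MICs by CLSI M27-A3 broth dilution in RPMI 1640, inoculum 0.5 × 10³ to 2.5 × 10³ cells/ml, 35°C. Read visually at 24 h as the lowest concentration giving ≥50% growth reduction versus control. Run on three occasions in duplicate and reported as the mean. C. krusei ATCC 6258 and C. parapsilosis ATCC 22019 served as QC strains.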

Candida parapsilosis [3] = test: Antifungal activity against Candida parapsilosis infected in ICR Swiss mouse; assay type: functional; conditions: for ED50: Lodderomyces parapsilosis
In short: (§3)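 Female ICR Swiss mice, neutropenic via cyclophosphamide s.c. (150 mg/kg day −4, 100 mg/kg day −1 and day +2), infected by tail-vein injection of clinical isolates 2 h before therapy. Intraperitoneal dosing every 24 h for 4 days, 4–6 dose levels from 0.078 to 160 mg/kg, 3 mice per regimen. Kidney CFU counted at 96 h. Sigmoid dose-effect fit gives static dose and 1 log kill dose relative to burden at start of therapy.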

Candida orthopsilosis = test: Antifungal activity against Candida orthopsilosis 20577.055 after 24 hrs; assay type: functional; conditions: Lodderomyces orthopsilosis, 20577.055, 24 h; in short: as §2
Nakaseomyces glabratus [4] = test: Antifungal activity against Candida glabrata 37661 after 24 hrs; assay type: functional; conditions: Nakaseomyces glabratus, 37661, 24 h; in short: as §2
Candida parapsilosis [5] = test: Antifungal activity against Candida parapsilosis 20477.078 after 24 hrs; assay type: functional; conditions: Lodderomyces parapsilosis, 20477.078, 24 h; in short: as §2
[6] = Ratio of AUC (0 to 24 hrs) in Candida albicans infected neutropenic ICR Swiss mouse to MIC for Candida albicans at 1 log kill dose after 24 hrs; assay type: functional
In short: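 Neutropenic mice were infected iv and treated 2 h later. Four to six ip dose levels (0.078–160 mg/kg) were given every 24 h for 4 days, 3 mice per regimen. Kidney CFU were counted at 96 h. A sigmoid dose-effect model gave the static and 1-log-kill doses relative to burden at therapy start.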

Nakaseomyces glabratus [7] = test: Antifungal activity against Candida glabrata 35315 after 24 hrs; assay type: functional; conditions: Nakaseomyces glabratus, 35315, 24 h; in short: as §2
[8] = Ratio of fAUC (0 to 24 hrs) in Candida glabrata infected neutropenic ICR Swiss mouse to MIC for Candida glabrata at static dose after 24 hrs; assay type: functional
Nakaseomyces glabratus [9] = test: Antifungal activity against Candida glabrata 513 after 24 hrs; assay type: functional; conditions: Nakaseomyces glabratus, 513, 24 h
In short: (§4)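 Broth microdilution per CLSI M27-A3 in RPMI 1640; inoculum 0.5 × 10³ to 2.5 × 10³ cells/ml, 35°C. […] Three separate occasions in duplicate, mean reported; C. krusei ATCC 6258 and C. parapsilosis ATCC 22019 as daily QC.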

Candida albicans [10] = test: Antifungal activity against Candida albicans infected in ICR Swiss mouse; assay type: functional; conditions: for ED50: Candida albicans; in short: as §3
Nakaseomyces glabratus [11] = test: Antifungal activity against Candida glabrata 32930 after 24 hrs; assay type: functional; conditions: Nakaseomyces glabratus, 32930, 24 h; in short: as §4
Mus musculus [12] = test: Cmax in Candida albicans infected neutropenic ICR Swiss mouse at 80 mg/kg, ip; assay type: ADME, organism-based; parameters: dose 80 mg/kg, route intraperitoneal; conditions: in vivo; in short: as §1
Mus musculus [13] = test: Cmax in Candida albicans infected neutropenic ICR Swiss mouse at 20 mg/kg, ip; assay type: ADME, organism-based; parameters: dose 20 mg/kg, route intraperitoneal; conditions: in vivo; in short: as §1
Candida parapsilosis [14] = test: Antifungal activity against Candida parapsilosis infected in ICR Swiss mouse assessed log reduction in bacterial count […]; assay type: functional; in short: as §3
Nakaseomyces glabratus [15] = test: Antifungal activity against Candida glabrata infected in ICR Swiss mouse; assay type: functional; conditions: for ED50: Nakaseomyces glabratus; in short: as §3
Nakaseomyces glabratus [16] = test: Antifungal activity against Candida glabrata 33616 after 24 hrs; assay type: functional; conditions: Nakaseomyces glabratus, 33616, 24 h; in short: as §2
Candida albicans [17] = test: Fungistatic activity against Candida albicans infected in neutropenic ICR Swiss mouse after 24 hrs; assay type: functional; in short: as §3
Candida metapsilosis = test: Antifungal activity against Candida metapsilosis 20463.02 after 24 hrs; assay type: functional; conditions: Lodderomyces metapsilosis, 20463.02, 24 h; in short: as §2
Candida albicans [18] = test: Antifungal activity against Candida albicans 98-234 after 24 hrs; assay type: functional; conditions: 98-234, 24 h; in short: as §2
Candida albicans [19] = test: Antifungal activity against Candida albicans infected in ICR Swiss mouse assessed as log reduction in bacterial count […]; assay type: functional; in short: as §3
Nakaseomyces glabratus [20] = test: Fungistatic activity against Candida glabrata infected in neutropenic ICR Swiss mouse after 24 hrs; assay type: functional; in short: as §3

| Compound | MIC (Candida parapsilosis [2]) [µg/mL] | Emax (Candida parapsilosis [3]) [log10 CFU/kidneys] | ED50 (Candida parapsilosis [3]) [mg/kg] | MIC (Candida orthopsilosis) [µg/mL] | MIC (Nakaseomyces glabratus [4]) [µg/mL] | MIC (Candida parapsilosis [5]) [µg/mL] | Ratio [6] | MIC (Nakaseomyces glabratus [7]) [µg/mL] | Ratio [8] | MIC (Nakaseomyces glabratus [9]) [µg/mL] | Emax (Candida albicans [10]) [log10 CFU/kidneys] | ED50 (Candida albicans [10]) [mg/kg] | MIC (Nakaseomyces glabratus [11]) [µg/mL] | Activity (Candida parapsilosis [14]) [mg/kg] | Emax (Nakaseomyces glabratus [15]) [log10 CFU/kidneys] | ED50 (Nakaseomyces glabratus [15]) [mg/kg] | MIC (Nakaseomyces glabratus [16]) [µg/mL] | Activity (Candida albicans [17]) [mg/kg] | MIC (Candida metapsilosis) [µg/mL] | Activity (Candida albicans [19]) [mg/kg] | other results |
| --- | --- | --- | --- | --- | --- | --- | --- | --- | --- | --- | --- | --- | --- | --- | --- | --- | --- | --- | --- | --- | --- |
| CCCCCOc1ccc(-c2ccc(-c3ccc(C(=O)N[C@H]4C[C@@H](O)[C@@H](O)NC(=O)[C@@H]5[C@@H](O)[C@@H](C)CN5C(=O)[C@H]([C@@H](C)O)NC(=O)[C@H]([C@H](O)[C@@H](O)c5ccc(O)cc5)NC(=O)[C@@H]5C[C@@H](O)CN5C(=O)[C@H]([C@@H](C)O)NC4=O)cc3)cc2)cc1 [ANIDULAFUNGIN] ({pTerphenylCO(4''-OnC5H11)}-[Orn(4R-OH,5R-OH)]T[Hyp][hTyr(3S-OH,4S-OH)]T[Pro(3S-OH,4S-Me)]; lactam 1-C) | 1 (≈ 0.877 µM) | 5.8 | 7.2 | 0.5 (≈ 0.438 µM) | 2 (≈ 1.75 µM) | 2 (≈ 1.75 µM) | 9125 | 0.25 (≈ 0.219 µM) | 13.7 | 0.06 (≈ 0.0526 µM) | 6.9 | 26.1 | 0.06 (≈ 0.0526 µM) | 47 | 6 | 15.5 | 1 (≈ 0.877 µM) | 2.32 | 0.25 (≈ 0.219 µM) | 4.25 | Cmax (Mus musculus [1]): 4300 ng/mL; Cmax (Mus musculus [12]): 60000 ng/mL; Cmax (Mus musculus [13]): 24000 ng/mL; MIC (Candida albicans [18]): 0.015 µg/mL (≈ 0.0132 µM); Activity (Nakaseomyces glabratus [20]): 21.1 mg/kg |
| CCCCCOc1ccc(-c2cc(-c3ccc(C(=O)N[C@H]4C[C@@H](O)[C@@H](O)NC(=O)[C@@H]5[C@@H](O)[C@@H](C)CN5C(=O)[C@H]([C@H](O)CC(N)=O)NC(=O)[C@H]([C@H](O)[C@@H](O)c5ccc(O)c(OS(=O)(=O)O)c5)NC(=O)[C@@H]5C[C@@H](O)CN5C(=O)[C@H]([C@@H](C)O)NC4=O)cc3)no2)cc1 [MICAFUNGIN] (X1-[Orn(4R-OH,5R-OH)]T[Hyp][hTyr(3S-OH,4S-OH,3'-OSO3H)][Gln(3R-OH)][Pro(3S-OH,4S-Me)]; lactam 1-C) | 0.25 (≈ 0.197 µM) | 4.8 | 2.6 | 0.25 (≈ 0.197 µM) | 0.25 (≈ 0.197 µM) | 0.5 (≈ 0.394 µM) | 10088 | 0.06 (≈ 0.0472 µM) | 3.9 | 0.016 (≈ 0.0126 µM) | 7.2 | 18.9 | 0.008 (≈ 0.0063 µM) | 55.8 | 5.4 | 3 | 0.25 (≈ 0.197 µM) | 2.79 | 0.12 (≈ 0.0945 µM) | 5.63 | Activity (Nakaseomyces glabratus [20]): 2.47 mg/kg |
